Only some compounds are listed: those with a hit (about 2.3% of all), similar ones and a draw of the others.
STAT3 inh: IL-6 driven STAT3 reporter inhibitors, primary screen, U3A cells, luciferase, luminescence, MLSCN library. IL-6 STAT3-luciferase reporter; host cell line lacks STAT1. inhibition, % at 5.5 µM. AID 862, 2007. 190,000 compounds, 0.89% hits;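 active = inhibition above the mean inhibition across all screened compounds plus 3 SD, cut at about 44% in these data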;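 note: 0% = DMSO only wells and 100% = 100 µM nifuroxazide control wells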
STAT3 activator: IL-6 driven STAT3 reporter potentiators, primary screen, U3A cells, luciferase, luminescence, MLSCN library | IL-6 STAT3-luciferase reporter; 100% = signal with IL-6 EC80 alone | activation (% of control), % at 5.6 µM | 190,000 compounds, 0.91% hits;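 active = activation above the screen-wide mean of compound activation plus 3 SD, cut at about 130% in these data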;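 note: 0% = background luminescence of wells with medium and substrate only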
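Material: STAT3-luciferase reporter U3A cells. Controls: IL-6-treated wells, 100% activation. Read-out: % activation versus median of IL-6-stimulated wells. Probe or stimulus: IL-6 stimulus at 33 ng/mL final. Timing: compound 1 h, then IL-6 6 h at 37 °C. Signal: reporter luminescence signal.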
HSP90 inh: HSP90 inhibitors, primary screen, cell lysate, luminescence. Rabbit reticulocyte lysate, luciferase refolding luminescence, 3 h. inhibition, % at 5.6 µM. 290,000 compounds, 0.91% hits;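 active = inhibition above the screen-wide mean plus 3 SD, computed separately per campaign, cut at about 16% in these data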;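 note: 0% = DMSO wells and 100% = 60 µM geldanamycin wells; inhibitors lower the luminescence because luciferase stays unfolded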
PPC-1+TRAIL kill: compounds killing PPC-1 cancer cells with TRAIL present, primary screen, TRAIL potentiator project, ATPLite luminescence, uHTS; 220,000 compounds, 0.41% hits; cell killing (% activity), % at 4 µM or 5 µM; PPC-1 cells + TRAIL, ATPLite viability luminescence;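 active = cell killing above 50% in the first pass at 4 µM, then a duplicate retest at 5 µM averaging 50% or more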;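 note: plate controls were cells with TRAIL plus DMSO for no effect and medium-only wells lacking cells for full effect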
STAT1 blocker: STAT1 signaling inhibitors, primary screen, cell-based, HTS, luciferase reporter; NIH 3T3 STAT1-luciferase reporter, IFN-gamma, luminescence; inhibition, % at 5.5 µM; 200,000 compounds, 0.35% hits; AID 920, 2007;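 active = inhibition above a set limit, the mean inhibition across all tested compounds plus 3 SD, cut at about 34% in these data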;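 note: 0% = IFN-gamma with DMSO and 100% = IFN-gamma with 300 µM nifuroxazide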
TRAIL sens C8: viability loss with TRAIL in NB7+C8 cells, primary screen, TRAIL sensitizer project, cell-based, ATPlite luminescence | inhibition (viability loss, TRAIL sensitization), % at 10 µM | 360,000 compounds, 1% hits;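 active = compounds causing at least 50% loss of cell viability in the single-dose screen, relative to plate controls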
Numbers without * were called inactive; x = not tested or not shown; ! = not active in a repeat.

SMILES | STAT3 inh | STAT3 activator | HSP90 inh | PPC-1+TRAIL kill | STAT1 blocker | TRAIL sens C8
Cc1cccn2c(=O)nc(SCC(=O)N3N=C(c4cccs4)CC3c3ccc(F)cc3)nc12 (stereo not given) | x | x | x | x | x | -1.4
CC(C)c1ccc2c(c1)CC[C@H]1[C@](C)(CN)CCC[C@]21C | x | x | x | x | x | 68.2*!
CCC(CC)NC(=O)Nc1cccc(C)c1C | 9.4 | 99.8 | -1.8 | -29.7 | 3.4 | -6.1
Cc1cc(Cl)ccc1OCC(=O)OCC(=O)Nc1ccc(Cl)cn1 | x | x | x | x | x | -9.0
COc1ccc(-c2nn(-c3ccccc3)cc2/C=N/NC(=O)c2ccc(Br)o2)cc1 | 45.1* | 69.4 | -1.1 | 15.3 | 0.1 | 69.3*
O=C(O)c1cccc(S(=O)(=O)Nc2ccc(OCc3ccccc3)cc2)c1 | x | x | -4.1 | x | x | -3.8
Cc1cc(=O)[nH]c(SCC(=O)N2CCCCC2)n1 | x | x | -3.7 | x | x | -9.7
CCOC(=O)c1sc(NC(=O)Nc2ccccc2)cc1C | 6.2 | 94.7 | -2.5 | 60.2* | -100.3 | 73.2*
CCCCN1C[C@H](Cc2ccccc2)[C@@H](CC(=O)Nc2ccccc2)C1=O | x | x | -3.5 | x | x | -17.6
Cc1ccsc1/C=N/Nc1nc2ccccc2s1 | -58.9 | 144.3* | -3.3 | 21.4 | -82.2 | 24.6
COc1ccc(C(=O)N/N=C/c2ccccc2OC(=O)c2ccccc2)cc1 | x | x | -6.2 | x | x | 47.3
O=C(COC(=O)c1ccc(NS(=O)(=O)c2ccc(F)c(F)c2)cc1)NCC1CCCO1 (stereo not given) | 6.8 | 99.4 | 0.7 | 8.5 | 3.1 | -7.8
O=C(CSc1nnc(NC(=O)c2ccccc2)s1)NC1CCCC1 | x | x | 5.8 | x | x | 56.8*
CCNC(=S)Nc1ccc(N2CCCCC2)cc1 | -19.4 | 117.5 | -1.2 | 4.6 | -17.9 | 5.3
Cn1c(-c2ccccc2F)cc2onc(-c3ccccc3)c2c1=O | x | x | x | x | x | 62.5*
Cc1cccc(NC(=O)/C(C#N)=C/c2ccc(F)cc2)n1 | x | x | 2.3 | x | x | -2.8
CCOC(=O)c1c(C)oc2c1c(CN1CCN(C(=O)OCC)CC1)c(O)c1ccccc12 | -37.8 | 129.5 | -0.6 | 9.9 | 0.4 | -3.2
COc1ccc(C(C)(O)c2nc(-c3cccc(C(=O)O)c3)cs2)cc1 (stereo not given) | x | x | x | x | x | -3.1
CC(=O)N1CCc2c(sc(NC(=O)c3ccc([N+](=O)[O-])o3)c2C(N)=O)C1 | x | x | x | x | x | 61.5*
O=C(O)c1ccccc1Nc1ccccc1 | x | x | x | x | x | 7.0
Nc1ccc(-c2ncc(-c3ccccc3)o2)cc1 | x | x | 7.4 | x | x | 52.4*
Cc1cccc(-c2cc3nc(-c4ccccc4)cc(=O)n3[nH]2)c1 | x | x | -2.4 | x | x | 43.8*
CC(C)Cn1c(C(C)C)nc([N+](=O)[O-])c1Sc1ccc(Cl)cn1 | 4.9 | 98.3 | -0.7 | 9.5 | 11.8 | -14.9
CCc1cc(C(c2ccc(F)cc2)N2CCOCC2)c(NC(=O)c2ccccc2)s1 (stereo not given) | 2.4 | 102.0 | 1.9 | 12.2 | 3.8 | -0.5
COc1ccc(N2CCN(C(=O)Cn3cncn3)CC2)cc1 | 1.3 | 99.4 | -1.3 | 10.2 | 5.8 | -3.8
SMILES | STAT3 inh | STAT3 activator | HSP90 inh | PPC-1+TRAIL kill | STAT1 blocker | TRAIL sens C8
CCCCCCCCCCCCCCCC[N+](C)(C)CCN(Cc1ccc(OC)cc1)c1ncccn1 | x | x | x | x | x | 53.4*
O=C1C=CC(=O)C(CNc2ccc(C(=O)OCc3ccccc3)cc2)=C1 | x | x | x | x | x | 91.3*
COc1ccc2cc(/C=C/C(=O)c3ccco3)c(Cl)nc2c1 | -10.0 | 108.5 | 2.0 | 21.6 | -12.8 | x
COc1cccc2sc(N(C)c3ccccc3)nc12 | 43.2 | 65.9 | 12.2 | 39.1 | -54.8 | 60.0*
O=C(Nc1ccccn1)c1ccc(C(=O)Nc2ccccn2)cc1 | x | x | -7.4 | x | x | 15.7
O=C(NC(=S)Nc1cccnc1)c1cccs1 | 13.5 | 92.0 | -1.0 | 5.3 | -19.2 | 3.5
Cc1ccccc1Nc1nn2c(=O)c3ccccc3nc2s1 | 7.9 | 95.4 | -0.7 | 41.1 | -41.2 | 49.9*
Cc1ccc2nc(NC(=S)NC(=O)c3ccco3)sc2c1 | -9.6 | 105.5 | 2.1 | 5.7 | -23.4 | 81.8*
CSc1ccc(CNC(=O)Cc2ccc(NC(=O)C3=C(C)OCCS3)cc2)cc1 | x | x | 1.0 | x | x | 58.8*
Fc1ccc(-c2cn3cc(C(F)(F)F)cc(Cl)c3n2)cc1 | -74.8 | 174.3* | -0.4 | 23.6 | -43.4 | 20.3
CC(=O)c1nn(-c2ccccc2)cc1C(=O)c1cccc(Br)c1 | 0.8 | 101.7 | 3.2 | 1.8 | 2.7 | -4.6
CC(=O)NC(c1ccc(Cl)cc1)c1ccc2cccnc2c1O (stereo not given) | x | x | x | x | x | 22.9
COc1ccc(C2CC(c3cccs3)=NN2C(=O)CCl)cc1OC (stereo not given) | x | x | 3.9 | x | x | 95.6*
CC(C)(C)OC(=O)N(CCc1ccccc1)Cc1ccc(OCc2cccc(NC(=O)C3CCCC3)c2)cc1 | x | x | x | x | x | 6.5
CN1NC(c2ccccc2)NN(C)C1=O | x | x | x | x | x | -6.7
CC[C@H]1CN2CCc3cc(OC)c(OC)cc3C2C[C@@H]1C[C@H]1NCCc2cc(OC)c(OC)cc21 (stereo not given in full) | x | x | x | x | x | 55.8*
COc1ccc(C)cc1NC(=O)CN(Cc1nnc(-c2ccc(Cl)cc2)o1)C1CCCC1 | -0.7 | 104.4 | 4.1 | 24.8 | -1.9 | 84.7*
O=C(O)c1ccccc1NC(=O)c1cc(-c2ccccc2)nc2ccccc12 | x | x | -10.2 | x | x | -11.0
Nc1ccc(-c2nc3ccccc3o2)cc1 | x | x | 16.8* | x | x | 20.0
COCC(=O)Nc1nc2ccc(C)cc2s1 | 22.2 | 84.4 | 16.8* | -0.1 | -30.3 | 13.6
Cc1ccc(/C(O)=C2\C(=O)C(=O)N(Cc3cccnc3)C2c2ccccc2[N+](=O)[O-])cc1 (stereo not given) | -33.8 | 133.2* | -2.8 | 24.7 | -17.7 | -0.8
CC(=C/c1ccccc1)/C=N/NC(=O)c1cccs1 | x | x | 5.3 | 5.9 | x | 58.0*
O=C(CSc1nnc(NC(=O)c2ccc(F)cc2)s1)NC1CCCC1 | x | x | -1.3 | x | x | 62.6*
CC(C)(CNC(=O)c1ccc([N+](=O)[O-])c(Cl)c1)CNC(=O)c1ccc([N+](=O)[O-])c(Cl)c1 | 3.1 | 98.7 | -5.7 | 27.8 | 2.5 | 53.1*

Assay outcomes deposited in PubChem BioAssay by several laboratories.
